Laboratory results: ChEMBL document CHEMBL3576819, “Design, synthesis, biological evaluation and molecular docking studies of phenylpropanoid derivatives as potent anti-hepatitis B virus agents” (Eur J Med Chem, 2015)

Key:
Hepatitis B virus [1] = assay: Antiviral activity against Hepatitis B virus infected in human HepG2.2.15 cells assessed as inhibition of HBsAg secretion at 37.5 uM after 6 days by ELISA; format: functional; details: HepG2 2.2.15, 144 h
In short: (§1)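 HepG2.2.15 cells (MEM, 10% FBS, 380 µg/ml G418) seeded at 1×10^5 cells/ml, held 24 h at 37 °C, then treated with various drug concentrations; medium with drug renewed every 3 d for up to 9 d. Culture medium sampled on days 3, 6 and 9, stored at -20 °C, and assayed for secreted antigen. Lamivudine as positive control; IC50 = 50% inhibition of secretion; means of at least two experiments.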

Hepatitis B virus [2] = assay: Antiviral activity against Hepatitis B virus infected in human HepG2.2.15 cells assessed as inhibition of HBsAg secretion at 300 uM after 3 days by ELISA; format: functional; details: HepG2 2.2.15, 72 h; in short: as §1
Hepatitis B virus [3] = assay: Antiviral activity against Hepatitis B virus infected in human HepG2.2.15 cells assessed as inhibition of HBV DNA replication by real-time fluorescence quantitative PCR analysis; format: functional, organism-based; details: HepG2 2.2.15
Hepatitis B virus [4] = assay: Antiviral activity against Hepatitis B virus infected in human HepG2.2.15 cells assessed as inhibition of HBeAg secretion at 75 uM after 6 days by ELISA; format: functional; details: HepG2 2.2.15, 144 h; in short: as §1
Hepatitis B virus [5] = assay: Antiviral activity against Hepatitis B virus infected in human HepG2.2.15 cells assessed as inhibition of HBV DNA copies per uL at 300 uM after 3 days by real-time fluorescence quantitative PCR analysis; format: functional; details: HepG2 2.2.15, 72 h
Hepatitis B virus [6] = assay: Antiviral activity against Hepatitis B virus infected in human HepG2.2.15 cells assessed as inhibition of HBeAg secretion at 37.5 uM after 3 days by ELISA; format: functional; details: HepG2 2.2.15, 72 h; in short: as §1
[7] = Selectivity index, ratio of CC50 for human HepG2.2.15 cells to IC50 for Hepatitis B virus infected in human HepG2.2.15 cells assessed as inhibition of HBeAg secretion; format: functional
In short: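 Selectivity index computed as CC50/IC50, with CC50 from cell death of HepG2.2.15 cells after 9 days of treatment (OD 450 nm) and IC50 from 50% inhibition of HBeAg or HBsAg secretion in the same cells; medium with drug renewed every 3 d.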

Hepatitis B virus [8] = assay: Antiviral activity against Hepatitis B virus infected in human HepG2.2.15 cells assessed as inhibition of HBeAg secretion at 300 uM after 3 days by ELISA; format: functional; details: HepG2 2.2.15, 72 h; in short: as §1
Hepatitis B virus [9] = assay: Antiviral activity against Hepatitis B virus infected in human HepG2.2.15 cells assessed as inhibition of HBV DNA copies per uL at 150 uM after 9 days by real-time fluorescence quantitative PCR analysis; format: functional; details: HepG2 2.2.15, 216 h
[10] = Selectivity index, ratio of CC50 for human HepG2.2.15 cells to IC50 for Hepatitis B virus infected in human HepG2.2.15 cells assessed as inhibition of HBV DNA replication; format: functional
Hepatitis B virus [11] = assay: Antiviral activity against Hepatitis B virus infected in human HepG2.2.15 cells assessed as inhibition of HBeAg secretion at 37.5 uM after 9 days by ELISA; format: functional; details: HepG2 2.2.15, 216 h; in short: as §1
Hepatitis B virus [12] = assay: Antiviral activity against Hepatitis B virus infected in human HepG2.2.15 cells assessed as inhibition of HBeAg secretion at 300 uM after 6 days by ELISA; format: functional; details: HepG2 2.2.15, 144 h; in short: as §1
Hepatitis B virus [13] = assay: Antiviral activity against Hepatitis B virus infected in human HepG2.2.15 cells assessed as inhibition of HBeAg secretion at 300 uM after 9 days by ELISA; format: functional; details: HepG2 2.2.15, 216 h; in short: as §1
Hepatitis B virus [14] = assay: Antiviral activity against Hepatitis B virus infected in human HepG2.2.15 cells assessed as inhibition of HBsAg secretion at 150 uM after 6 days by ELISA; format: functional; details: HepG2 2.2.15, 144 h; in short: as §1
Hepatitis B virus [15] = assay: Antiviral activity against Hepatitis B virus infected in human HepG2.2.15 cells assessed as inhibition of HBeAg secretion at 75 uM after 3 days by ELISA; format: functional; details: HepG2 2.2.15, 72 h; in short: as §1
Hepatitis B virus [16] = assay: Antiviral activity against Hepatitis B virus infected in human HepG2.2.15 cells assessed as inhibition of HBV DNA copies per uL at 75 uM after 9 days by real-time fluorescence quantitative PCR analysis; format: functional; details: HepG2 2.2.15, 216 h
Hepatitis B virus [17] = assay: Antiviral activity against Hepatitis B virus infected in human HepG2.2.15 cells assessed as cell survival at 150 uM after 9 days (reference value: 100%); format: functional; details: HepG2 2.2.15, 216 h
In short: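 HepG2.2.15 cells (MEM, 10% FBS, 380 µg/ml G418, 37 °C, 5% CO2) seeded at 1×10^5 cells/ml, cultured 24 h, then exposed to various drug concentrations; drug-containing medium renewed every 3 d. OD read at 450 nm after 9 days; percent cell death calculated; CC50 = concentration killing 50% of cells. Means of at least two experiments.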

Hepatitis B virus [18] = assay: Antiviral activity against Hepatitis B virus infected in human HepG2.2.15 cells assessed as inhibition of HBeAg secretion at 150 uM after 9 days by ELISA; format: functional; details: HepG2 2.2.15, 216 h; in short: as §1

Row | Structure (SMILES) | inhibition at 37.5 µM (Hepatitis B virus [1]) | inhibition at 300 µM (Hepatitis B virus [2]) | IC50 (Hepatitis B virus [3]) | inhibition at 75 µM (Hepatitis B virus [4]) | inhibition at 300 µM (Hepatitis B virus [5]) | inhibition at 37.5 µM (Hepatitis B virus [6]) | Ratio CC50/IC50 [7] | inhibition at 300 µM (Hepatitis B virus [8]) | inhibition at 150 µM (Hepatitis B virus [9]) | Ratio CC50/IC50 [10] | inhibition at 37.5 µM (Hepatitis B virus [11]) | inhibition at 300 µM (Hepatitis B virus [12]) | inhibition at 300 µM (Hepatitis B virus [13]) | inhibition at 150 µM (Hepatitis B virus [14]) | inhibition at 75 µM (Hepatitis B virus [15]) | inhibition at 75 µM (Hepatitis B virus [16]) | viability at 150 µM (Hepatitis B virus [17]) | inhibition at 150 µM (Hepatitis B virus [18])
1 | O=C(/C=C/c1ccc2c(c1)OCO2)O/N=C/c1ccccn1 | 55.4% | 75.8% | 23.4 µM | 74.8% | 62.8% | 31.7% | 40.82 | 63.5% | 72.2% | 10.8 | 82.5% | 85.1% | 96.4% | 80.5% | 47.5% | 68.7% | 53.8% | 95.9%
2 | COc1cc(/C=C/C(=O)O/N=C/c2ccco2)cc2c1OCO2 | 24.9% | 66.2% | 140 µM | 37.8% | 46.5% | 24.9% | 10.89 | 59.8% | 52% | 5.87 | 31% | 62% | 74.6% | 58.5% | 32.1% | 39.6% | 91.5% | 65.2%
3 | COc1cc(/C=C/C(=O)O/N=C/c2ccccn2)cc2c1OCO2 | 25.3% | 58.5% | 95 µM | 42.3% | 41.1% | 17.8% | 8.85 | 54.2% | 54.5% | 6.78 | 30% | 75.4% | 82.6% | 59.6% | 27.3% | 47.3% | 82.8% | 65.3%
4 | Nc1ccn([C@@H]2CS[C@H](CO)O2)c(=O)n1 [LAMIVUDINE] | 7.98% | 37.3% | 6.86 µM | 22.1% | 59.5% | 10.1% | 2.13 | 30.9% | 81.6% | 82.84 | 18.4% | 39.9% | 4% | 30.7% | 15.1% | 76.7% | 82.4% | 45.4%
